T cell HTS: modulators of CD8 T cell-vesicle binding, primary screen, mouse 2C CD8+ T cells, flow cytometry; AID 2052, 2009; 2C CD8+ T cell-vesicle binding; active compounds read low; response (vesicle binding), % at 7 µM; 330,000 tested, 0.068% active;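 active = response, share of CD8 T cells binding vesicles, and their 90th percentile fluorescence all below set limits, cut at about 80% in these data, passing the limit was not always enough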;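 also: values below 100% mean blocked vesicle binding to the CD8+ T cells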
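Material: 2C TCR transgenic mouse naive CD8+ T cells, MACS-purified. Also added: QL9-charged Drosophila Ld/ICAM-1/B7-1 vesicles. Timing: binding 1.5 h at 37 °C. Measured by: high-throughput flow cytometry with anti-B7-1 and anti-CD8 staining. Read-out: percent CD8+ FL2 mean versus row control. Controls: Unloaded micro-vesicles (low), QL9 vesicles with 0.7% DMSO (high).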
EP2 antag: human EP2 receptor antagonists, primary screen, TR-FRET cAMP, C6 glioma cells; Prostaglandin E2 receptor EP2 subtype (Homo sapiens), P43116; C6 glioma cells expressing human EP2; cells stimulated with saturating PGE2; inhibition, % at 25 µM; 260,000 tested, 0.52% active; AID 1422, 2008;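 active = percent inhibition above 40 after rounding to a whole number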;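 also: rat C6 glioma host cells with rolipram phosphodiesterase inhibitor present; the protocol text gives 20 µM as final concentration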
MC4R barr agon: MC4R agonists recruiting beta-arrestin, primary screen, cell-based, luminescence, agonist arm of biased-ligand search | activation, % at 8.9 µM | Melanocortin receptor 4 (Homo sapiens), P32245 | U2OS MC4R beta-arrestin complementation; percent of melanotan II response, DMSO zero | 360,000 tested, 0.98% active | AID 540308, 2011;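 active = activation above a per-plate cutoff, the mean activation of sample wells on that plate plus 3 SD, cut at about 8% in these data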
Target sequence (P32245 whole entry, looked up): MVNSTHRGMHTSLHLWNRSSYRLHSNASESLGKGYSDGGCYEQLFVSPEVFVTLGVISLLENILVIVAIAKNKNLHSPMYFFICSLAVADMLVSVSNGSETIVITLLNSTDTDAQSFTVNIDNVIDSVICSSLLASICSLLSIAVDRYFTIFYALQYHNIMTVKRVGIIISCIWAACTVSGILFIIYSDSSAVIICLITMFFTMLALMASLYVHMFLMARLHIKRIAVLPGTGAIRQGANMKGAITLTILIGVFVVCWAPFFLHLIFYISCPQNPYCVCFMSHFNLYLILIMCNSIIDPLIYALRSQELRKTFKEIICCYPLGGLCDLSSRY
Exocytosis inh: LAMP-1 surface exposure blockers, TALL-104 cells – cell-based, flow cytometry, MLPCN library, primary screen; TALL-104 LAMP-1 surface exposure; cells stimulated with thapsigargin and PMA; inhibition, % at 10 µM; 360,000 tested, 0.66% active;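 active = inhibition above about 55%, limit read from the data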
MC4R antag cAMP: MC4R antagonists of cAMP signaling, primary screen, cell-based, TR-FRET, antagonist arm of biased-ligand search; MC4R-expressing cells, MTII-stimulated cAMP, LANCE TR-FRET; inhibition, % at 6.5 µM; Melanocortin receptor 4 (Homo sapiens), P32245; 360,000 tested, 0.48% active; AID 540295, 2011;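 active = inhibition above its plate's cutoff, the mean of tested wells on that plate plus 3 SD, cut at about 29% in these data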;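 also: 0% = Melanotan II alone and 100% = Melanotan II plus saturating MCL0020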
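Material – human MC4R-expressing U2OS cells · Repeats – no replicates · Detection – TR-FRET with Eu-cAMP and labeled anti-cAMP, 671 nm · Times – compound 30 min, challenge 1 h, detection 1 h · Compound – single nominal compound dose of 6.5 µM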
EP2 modulator: EP2 receptor modulators, cAMP readout, primary screen, cell-based, HTRF cAMP, PGE2 stimulation; Prostaglandin E2 receptor EP2 subtype (Homo sapiens), P43116; EP2-expressing cells, cAMP HTRF FRET, PGE2 co-stimulation; induction, % at 25 µM; 260,000 tested, 0.83% active; AID 940, 2007;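 active = compounds whose cAMP rise, as percent of the full-agonist control response, exceeds 60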;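 also: rat C6 glioma line stably carrying human EP2 under a CMV promoter; the protocol text gives 20 µM as final concentration; 100% = response of wells given 1 µM PGE2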
Active calls of the source: *; nt = no result shown; ! = a repeat was not active. Shown are actives, neighbours in structure and some others; about 2.6% of the full set was active somewhere.

SMILES	T cell HTS	EP2 antag	MC4R barr agon	Exocytosis inh	MC4R antag cAMP	EP2 modulator
O=C(c1ccc2c(c1)OCO2)n1nnc2ccccc21	nt	12	nt	nt	nt	38
O=[N+]([O-])c1ccc(N2CCN(C(=S)NCc3ccc(Cl)cc3)CC2)cc1	406	0	-4	68*	15	-33
O=C1NC(=O)N(c2ccc(F)cc2)C(=O)/C1=C/c1ccc(N2CCOCC2)o1	nt	10	nt	nt	nt	-9
Cc1ccccc1OCCOC(=O)c1c(-c2ccccc2)noc1C	126	nt	1	94*	-20	nt
CCOc1ccc(Br)cc1C(=O)N/N=C/c1ccccn1	184	nt	-1	11	10	nt
CCOc1ccccc1NC(=O)CSc1nc(C2CC2)nc2sc(C)c(C)c12	nt	9	nt	nt	nt	61*
O=C(COc1ccccc1[N+](=O)[O-])OC1CCS(=O)(=O)C1 (configuration not stated)	139	6	-1	-7	18	23
Cc1cc(C)c2c(c1)-c1cc(C)nn1C(c1ccc3c(c1)OCO3)N2 (configuration not stated)	157	6	-1	-2	8	64*
CCCc1cc(C(=O)Nc2cnn(Cc3ccc(F)cc3)c2)no1	159	4	-1	0	18	-15
O=C(C[N+]12CN3CN(CN(C3)C1)C2)c1ccc(-c2ccccc2)cc1	nt	58*	nt	nt	nt	4
CC(=O)Oc1cc(O)c2c(=O)c(OC(C)=O)c(-c3ccc(OC(C)=O)c(OC(C)=O)c3)oc2c1	65*	16	0	-1	-27	nt
CN(C)c1ccc(C=C2SC(=S)N(Cc3ccco3)C2=O)cc1	nt	nt	2	105*	1	nt
C=CCNC(=S)N(Cc1ccccc1)Cc1ccc(F)cc1	155	7	-3	-1	1	49
CN(C(=O)c1cccc(NC(=O)Cc2cccc(NC(=O)C3CCN(C(=O)C4CC4)CC3)c2)c1)C1CC1	nt	nt	-1	-1	16	nt
O=C(Nc1ccc(Br)cn1)c1cccc2ccccc12	385	nt	0	23	-19	nt
O=C1/C(=C/c2ccccc2)CSc2sccc21	387	7	1	0	15	38
Cc1cccn2cc(-c3ccc(NC(=O)Cc4ccccc4)cc3)nc12	324	9	9.3*	1	3	-1
O=C(O)C1=C[C@H](c2coc3ccccc3c2=O)C[C@H](OCCCCO)O1	nt	14	0	69*	-1	27
CC(C)Cn1c(=O)[nH]c(=O)c2c(C(F)(F)F)cc(-c3ccccc3)nc21	337	5	6	2	4	66*
Cc1ccc(C(=O)Nc2cccc(C(F)(F)F)c2)cc1NC(=O)c1c[nH]c2cc(C(F)(F)F)ccc2c1=O	228	nt	-2	-3	13	nt
O=C(OCc1nc2ccccc2s1)c1ccc(Br)o1	147	10	-1	1	3	18
Cc1ccc(C(=O)Oc2coc(CSc3nnc(NC(=O)c4cccs4)s3)cc2=O)cc1	155	12	9.2*	-10	8	11
C[C@@H]1c2ccccc2Cn2cc3c(c21)C(=O)c1cccc(OP(=O)(O)OCc2ccccc2)c1C3=O	nt	42*	nt	nt	nt	25
O=C(Nc1ccc(/C=C/c2nc3ccccc3o2)cc1)c1c(F)cccc1F	116	14	8.9*	2	10	-23
COc1ccc(CNc2nc(=S)[nH]c3cc(OC)c(OC)cc23)cc1	218	nt	0	-3	4	nt
SMILES	T cell HTS	EP2 antag	MC4R barr agon	Exocytosis inh	MC4R antag cAMP	EP2 modulator
C[C@H]1[C@H](C)CC[C@@]2(C(=O)O)CC[C@@]3(C)C(=CC[C@H]4[C@]5(C)C[C@H](O)[C@@H](O)[C@@](C)(CO)[C@H]5[C@H](O)C[C@@]43C)[C@H]12	nt	43*	nt	nt	nt	31
O=C(O)c1ccccc1NN=Cc1ccccc1	nt	nt	2	60*	20	nt
CCCOC(=O)C(C)n1c(-c2ccccc2)nc2ccccc2c1=O (configuration not stated)	215	20	1	1	5	61*
CCCCCCCC1=CC2=CC(=O)C(C)(OC(C)=O)C(=O)C2=CN1CCc1ccccc1 (configuration not stated)	138	nt	nt	nt	nt	33
COc1ccc(C(=O)N/N=C/c2ccccc2C(=O)O)cc1OC	167	5	1	5	5	16
CSc1ccccc1NC(=O)CN(C1CCCCC1)S(C)(=O)=O	353	5	-2	8	3	9
CCOC(=O)Nc1cccc(Nc2ccccc2)c1	688	6	-3	2	2	62*
CCCCCCCCCCCC1=C(O)C(=O)C=C(O)C1=O	587	65*!	16*	-2	18	-15
Cc1cccc(OCC(=O)Nc2nc3ccc([N+](=O)[O-])cc3s2)c1	329	9	1	-1	7	-4
O=C(Nc1nc2ccccc2[nH]1)c1ccccc1[N+](=O)[O-]	30*	8	-2	-2	16	-58
NC(=O)c1cn(-c2ccccc2)nc1-c1cc2ccccc2oc1=O	735	0	1	8	6	98*
CCN(CC)S(=O)(=O)c1ccc(-c2csc(C)n2)cc1	210	6	-4	-5	6	-15
CN(c1ccc(C(=O)NCc2ccco2)cc1)S(C)(=O)=O	458	5	-2	-1	-4	14
COC(=O)C(Cc1ccccc1)NC(=O)CCCC(=O)NCc1cccc(OC)c1 (configuration not stated)	219	nt	1	4	18	nt

Bioassay records from PubChem.
